From ChEMBL document CHEMBL2029315 (Bioorg Med Chem Lett, 2012)
The source made the active and inactive calls. The calls are words filed in the database; no cut-off is given here.

Assays:
[1] = tested on: U-937; assay: Inhibition of PMA-induced human U937 cell attachment treated for 24 hrs measured after 60 hrs; assay type: functional, cell-based
Method in brief: (§1)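 Floating and attached cells counted 60 hr after treatment, giving proliferation (total count) and attachment. Mean ± SEM of five independent experiments.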

[2] = tested on: U-937; assay: Inhibition of PMA-induced human U937 cells antiproliferation activity after 60 hrs; assay type: functional, cell-based; method in brief: as §1
[3] = biological target: Protein kinase C beta type (Homo sapiens) (UniProt P05771); assay: Modulation of PKCbeta in human K562 cells assessed as protein down-regulation after 24 hrs by Western blotting analysis; assay type: cell-based
Method in brief: (§2)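 K562 cells (150,000 cells/ml) treated 24 hr after plating with a dose range for 24 hr. Total cell lysates analysed by Western blot for C1 domain-containing proteins, with actin as loading control. Representative of three independent experiments.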

[4] = biological target: Protein kinase C delta type (Homo sapiens) (UniProt Q05655); assay: Modulation of PKCdelta in human K562 cells assessed as protein down-regulation after 24 hrs by Western blotting analysis; assay type: cell-based; method in brief: as §2
[5] = biological target: T1, Protein kinase C epsilon type (Homo sapiens) (UniProt Q02156); assay: Modulation of PKCepsilon in human K562 cells assessed as […] after 24 hrs by Western blotting analysis; assay type: cell-based; method in brief: as §2
T1 sequence (whole entry): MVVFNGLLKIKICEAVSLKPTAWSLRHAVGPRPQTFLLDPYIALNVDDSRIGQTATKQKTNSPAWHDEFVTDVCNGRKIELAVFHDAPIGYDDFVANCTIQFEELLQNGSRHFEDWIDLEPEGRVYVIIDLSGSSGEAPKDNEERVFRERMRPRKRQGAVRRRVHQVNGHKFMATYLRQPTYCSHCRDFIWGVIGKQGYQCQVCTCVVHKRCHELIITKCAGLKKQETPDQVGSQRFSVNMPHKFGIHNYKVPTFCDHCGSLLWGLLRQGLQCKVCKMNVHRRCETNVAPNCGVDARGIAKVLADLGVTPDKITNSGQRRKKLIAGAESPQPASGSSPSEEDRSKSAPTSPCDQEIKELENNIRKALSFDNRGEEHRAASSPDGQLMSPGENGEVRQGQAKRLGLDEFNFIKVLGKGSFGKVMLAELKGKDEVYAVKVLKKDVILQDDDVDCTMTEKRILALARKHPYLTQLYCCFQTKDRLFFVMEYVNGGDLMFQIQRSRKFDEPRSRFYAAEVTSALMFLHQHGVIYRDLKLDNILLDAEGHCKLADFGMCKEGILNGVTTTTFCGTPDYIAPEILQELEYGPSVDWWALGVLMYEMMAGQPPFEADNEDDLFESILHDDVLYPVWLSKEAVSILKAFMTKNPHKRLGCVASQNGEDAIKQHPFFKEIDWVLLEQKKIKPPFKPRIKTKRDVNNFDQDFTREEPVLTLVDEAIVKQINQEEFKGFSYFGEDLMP

[6] = biological target: T2, Ras guanyl-releasing protein 3 (Homo sapiens) (UniProt Q8IV61); assay: Modulation of RASGRP3 in human K562 cells assessed as […] after 24 hrs by Western blotting analysis; assay type: cell-based; method in brief: as §2
T2 sequence (whole entry): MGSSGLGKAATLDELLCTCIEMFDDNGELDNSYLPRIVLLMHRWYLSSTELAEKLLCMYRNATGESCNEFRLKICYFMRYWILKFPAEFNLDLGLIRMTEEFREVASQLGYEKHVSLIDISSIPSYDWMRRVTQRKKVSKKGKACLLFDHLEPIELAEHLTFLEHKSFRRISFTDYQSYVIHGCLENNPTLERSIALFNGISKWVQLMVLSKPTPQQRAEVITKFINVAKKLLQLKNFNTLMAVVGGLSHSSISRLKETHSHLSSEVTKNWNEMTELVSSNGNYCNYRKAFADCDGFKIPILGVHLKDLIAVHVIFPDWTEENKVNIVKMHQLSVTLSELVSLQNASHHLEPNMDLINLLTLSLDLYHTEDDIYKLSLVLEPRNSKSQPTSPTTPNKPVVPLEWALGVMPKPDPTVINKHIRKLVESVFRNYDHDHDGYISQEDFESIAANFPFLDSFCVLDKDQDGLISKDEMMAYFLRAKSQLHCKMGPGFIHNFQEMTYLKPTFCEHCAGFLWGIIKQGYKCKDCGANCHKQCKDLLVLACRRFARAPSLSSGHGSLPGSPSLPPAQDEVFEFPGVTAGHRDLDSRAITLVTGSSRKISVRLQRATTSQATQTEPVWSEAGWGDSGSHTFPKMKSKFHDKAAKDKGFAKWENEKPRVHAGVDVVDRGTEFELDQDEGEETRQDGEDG

[7] = Binding affinity to PKC
[8] = tested on: U-937; assay: Induction of human U937 cells attachment at 0.1 to 3000 nM treated for 24 hrs measured after 60 hrs; assay type: functional, cell-based
Method in brief: (§3)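 U937 cells were seeded, then treated 24 h later across a concentration series. Floating and attached cells were counted separately 60 h after treatment, giving proliferation and attachment read-outs. Data are mean ± SEM of five independent experiments.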

[9] = tested on: U-937; assay: Antiproliferative activity against human U937 cells at 0.1 to 3000 nM after 60 hrs; assay type: functional, cell-based; method in brief: as §3
[10] = tested on: K562; assay: Antiproliferative activity against human K562 cells after 60 hrs in presence of PMA; assay type: functional, cell-based
Method in brief: (§4)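 K562 or MV4-11 cells were seeded, then exposed to compound 24 h later alongside 10 nM PMA. Total cell number was counted 60 h after treatment. Data are mean ± SEM of three independent experiments.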

[11] = tested on: MV4-11; assay: Antiproliferative activity against human MV411 cells after 60 hrs in presence of PMA; assay type: functional, cell-based; method in brief: as §4
[12] = tested on: K562; assay: Inhibition of PMA-induced human K562 cell attachment treated for 24 hrs measured after 60 hrs; assay type: functional, cell-based
[13] = tested on: MV4-11; assay: Inhibition of PMA-induced human MV411 cell attachment treated for 24 hrs measured after 60 hrs; assay type: functional, cell-based
[14] = tested on: K562; assay: Inhibition of bryostatin1-induced human K562 cell attachment treated for 24 hrs measured after 60 hrs; assay type: functional, cell-based
[15] = tested on: MV4-11; assay: Inhibition of bryostatin1-induced human MV411 cell attachment treated for 24 hrs measured after 60 hrs; assay type: functional, cell-based
[16] = tested on: K562; assay: Antiproliferative activity against human K562 cells after 60 hrs in presence of PMA
[17] = tested on: MV4-11; assay: Antiproliferative activity against human MV411 cells after 60 hrs in presence of PMA
[18] = tested on: U-937; assay: Induction of human U937 cells attachment at 0.1 to 1000 nM treated for 24 hrs measured after 60 hrs; assay type: functional, cell-based; method in brief: as §1
[19] = tested on: U-937; assay: Antiproliferative activity against human U937 cells at 0.1 to 1000 nM after 60 hrs; assay type: functional, cell-based; method in brief: as §1

Sequence of Protein kinase C delta type (Homo sapiens) (Q05655 whole entry, looked up): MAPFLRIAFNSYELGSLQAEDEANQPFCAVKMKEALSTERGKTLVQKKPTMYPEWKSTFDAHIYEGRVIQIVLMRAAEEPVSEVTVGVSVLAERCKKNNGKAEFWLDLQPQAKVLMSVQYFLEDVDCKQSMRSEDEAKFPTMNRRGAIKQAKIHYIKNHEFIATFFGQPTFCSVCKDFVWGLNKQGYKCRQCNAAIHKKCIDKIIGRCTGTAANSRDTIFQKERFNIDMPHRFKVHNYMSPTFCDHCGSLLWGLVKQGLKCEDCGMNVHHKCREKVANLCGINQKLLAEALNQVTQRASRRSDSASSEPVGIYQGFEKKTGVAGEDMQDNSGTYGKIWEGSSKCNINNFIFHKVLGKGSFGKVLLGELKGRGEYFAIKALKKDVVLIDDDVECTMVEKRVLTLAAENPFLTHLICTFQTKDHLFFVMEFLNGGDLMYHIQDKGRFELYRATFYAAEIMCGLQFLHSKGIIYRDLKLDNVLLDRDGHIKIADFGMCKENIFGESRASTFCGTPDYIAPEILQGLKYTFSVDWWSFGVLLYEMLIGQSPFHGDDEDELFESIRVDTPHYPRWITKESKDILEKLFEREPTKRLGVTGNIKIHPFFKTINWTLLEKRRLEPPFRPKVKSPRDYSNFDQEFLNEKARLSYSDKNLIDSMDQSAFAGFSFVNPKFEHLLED
Sequence of Protein kinase C beta type (Homo sapiens) (P05771 2-671 limits assumed): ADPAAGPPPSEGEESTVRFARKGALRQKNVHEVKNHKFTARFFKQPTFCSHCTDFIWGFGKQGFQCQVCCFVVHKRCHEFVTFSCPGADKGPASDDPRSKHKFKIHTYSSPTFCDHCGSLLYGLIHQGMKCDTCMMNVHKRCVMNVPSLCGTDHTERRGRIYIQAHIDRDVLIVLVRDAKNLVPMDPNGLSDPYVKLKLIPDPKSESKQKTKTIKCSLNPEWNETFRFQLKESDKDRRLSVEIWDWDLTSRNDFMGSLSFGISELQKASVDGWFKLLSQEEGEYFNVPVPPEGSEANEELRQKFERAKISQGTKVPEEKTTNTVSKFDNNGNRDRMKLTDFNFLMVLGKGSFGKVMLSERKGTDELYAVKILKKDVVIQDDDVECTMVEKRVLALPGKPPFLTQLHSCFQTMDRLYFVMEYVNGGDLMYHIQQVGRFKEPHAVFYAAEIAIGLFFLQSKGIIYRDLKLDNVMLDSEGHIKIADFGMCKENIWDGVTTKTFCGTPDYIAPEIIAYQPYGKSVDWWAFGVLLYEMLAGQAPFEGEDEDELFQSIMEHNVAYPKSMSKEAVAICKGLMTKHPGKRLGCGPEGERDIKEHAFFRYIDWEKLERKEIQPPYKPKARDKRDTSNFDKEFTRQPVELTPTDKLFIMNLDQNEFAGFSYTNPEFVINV

| Structure (SMILES) | inhibition [1] | inhibition [2] | Activity [3] | Activity [4] | Activity [5] | Activity [6] | Ki [7] | Activity [8] | Activity [9] | Activity [10] | Activity [11] | inhibition [12] | inhibition [13] | inhibition [14] | inhibition [15] | Activity [16] | Activity [17] | Activity [18] | Activity [19] |
| --- | --- | --- | --- | --- | --- | --- | --- | --- | --- | --- | --- | --- | --- | --- | --- | --- | --- | --- | --- |
| CCC/C=C/C=C/C(=O)O[C@H]1/C(=C/C(=O)OC)C[C@H]2C[C@H]([C@@H](C)O)OC(=O)C[C@H](O)C[C@@H]3C[C@H](OC(C)=O)C(C)(C)[C@](O)(C[C@@H]4C/C(=C/C(=O)OC)C[C@H](/C=C/C(C)(C)[C@]1(O)O2)O4)O3 | Dose-dependent effect | Dose-dependent effect | Active | Active | inactive | inactive | – | – | – | – | – | – | – | – | – | – | – | – | – |
| C=C1C[C@H]2C[C@@H]3O[C@@H](CC(=C)C3(C)C)C[C@@H](O)CC(=O)O[C@@H]([C@@H](C)O)C[C@@H]3C/C(=C\C(=O)OC)[C@H](OC(=O)/C=C/C=C/CCC)[C@@](O)(O3)C(C)(C)/C=C/[C@@H](C1)O2 | – | – | – | – | Active | Active | 1.08 nM | Active | Active | Dose-dependent effect | Dose-dependent effect | inactive | inactive | Active | Active | Dose-dependent effect | Dose-dependent effect | – | – |
| CCCCCCCCCCCCCC(=O)O[C@@H]1[C@@H](C)[C@@]2(O)[C@@H](C=C(CO)C[C@]3(O)C(=O)C(C)=C[C@@H]23)[C@@H]2C(C)(C)[C@]12OC(C)=O | – | – | – | – | Active | Active | – | – | – | – | – | – | – | – | – | – | – | Active | Active |
